Assay results as given in PMC10955609 (Clinical and Translational Science, 2024).

How the values were obtained:
[1] = test system: imiquimod (IMQ)-induced skin inflammation (TLR7 activation); test: IMQ skin challenge: skin perfusion; assay type: in vivo, human; details: for Erythema: GMR of treatment effect vs. placebo (90% CrI): same dosing; for Clinical evaluation of skin reactions (visual grading): vs placebo
Summary of the method: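 Healthy men (12 per arm) took test compound (120 or 100 mg), placebo or prednisolone 20 mg b.i.d. orally for 7 days. From Day 3, 5% imiquimod cream (100 mg) went daily on tape-stripped back skin under 12-mm occlusion chambers for 3 days. Erythema (3D imaging), LSCI perfusion and CEA were read at baseline, 24, 48 and 72 h. Bayesian repeated-measures ANCOVA used log-transformed change from baseline.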

[2] = test system: LPS (TLR4)-driven TNF-α release in whole blood; details: 120 mg b.i.d. BAY1834845, 100 mg b.i.d. BAY1830839; ref multiple ascending dose phase I studies; cited from earlier work
[3] = test system: imiquimod (IMQ)-induced psoriasis; details: mice, compared with vehicle; cited from earlier work
[4] = 120 mg b.i.d. BAY1834845, 100 mg b.i.d. BAY1830839; ref multiple ascending dose phase I studies; cited from earlier work
[5] = PK in plasma and skin suction blister fluid; assay type: in vivo, human; details: for Individual suction blister fluid versus plasma ratio, geometric mean (CV): Day 6; for Total concentration in blister fluid, geometric mean (CV): Day 6, 2–4 h after drug intake, unchallenged skin
Summary of the method: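 Healthy men, 12 per arm, took test compound orally twice daily for 7 days. Total drug was measured in plasma and suction blister fluid on Day 6, […], and reported as geometric mean (CV). Blister-fluid-to-plasma ratios were calculated per subject.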

Safety monitoring = assay type: in vivo, human; details: safety analysis set; BAY groups N = 13, prednisolone N = 12; 7 days b.i.d.
[6] = test system: imiquimod (IMQ)-induced skin inflammation (TLR7 activation); test: Skin suction blister fluid analysis after IMQ challenge; assay type: in vivo, human; details: for Responses of CD8+ T cells and dendritic cells in suction blister fluid: 72 h after start of IMQ challenge; for IMQ-driven IP-10 and MxA in skin suction blister exudate: analysis on Day 6
Summary of the method: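 Suction blisters were raised by negative-pressure device on imiquimod-inflamed back skin at baseline and 24, 48 and 72 h after challenge start. Subjects were healthy men, 12 per arm, on oral twice-daily treatment begun 2 days before challenge. Blister fluid was analysed for immune cell subsets by flow cytometry and for cytokines/chemokines by multiplex immunoassay.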

[7] = test system: LPS (TLR4 agonist)-driven cytokine release in whole blood; test: Ex vivo whole blood challenge with LPS; assay type: cell-based, human
Summary of the method: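 Blood was drawn from healthy men, 12 per arm, at two baselines (Day −1, Day 1) and on Day 6 of oral twice-daily dosing. Challenges were run in duplicate at 37°C for 24 h: LPS 0.1 ng/mL or R848 0.35 μg/mL in prefilled culture tubes, and IL-1β 125 ng/mL in sodium heparin tubes. Supernatant cytokines were measured by multiplex immunoassay.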

[8] = test system: LPS-driven systemic inflammation (TLR4 activation); test: Systemic intravenous LPS challenge; assay type: in vivo, human; details: for Mild increase in core temperature after LPS: 2–6 h after i.v. LPS challenge; for LPS-driven increases in systolic blood pressure and pulse rate / Anti-inflammatory cytokine IL-10 after LPS challenge: compared with placebo; for Suppression of circulating TNF-α response vs. placebo / Anti-inflammatory cytokine IL-10 after LPS challenge / LPS-induced increases in IL-8, CRP and procalcitonin / IL-6 (blood): GMR of treatment effect vs. placebo (90% CrI) / TNF-α (blood): GMR of treatment effect vs. placebo (90% CrI): i.v. LPS challenge; for Suppression of circulating TNF-α response vs. placebo: averaged 0.5 to 6 h after LPS; for LPS-induced increases in IL-8, CRP and procalcitonin: vs placebo; for IL-6 (blood): GMR of treatment effect vs. placebo (90% CrI) / TNF-α (blood): GMR of treatment effect vs. placebo (90% CrI): same dosing
Summary of the method: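 On Day 7 of twice-daily oral treatment (12 healthy men per arm), purified E. coli O113 LPS 1 ng/kg in glucose 2.5%–NaCl 0.45% was given as a 2-min i.v. infusion. Hydration infusion ran from 2 h before to 6 h after. Cytokines, acute phase proteins, leukocytes, pulse, blood pressure and temperature were followed from 0.5 to 24 h. Bayesian repeated-measures ANCOVA gave GMR vs placebo (90% CrI).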

IL-1β-induced cytokines = details: upregulation in comparison with vehicle control also reported; cited from earlier work

Compound	Erythema: GMR of treatment effect vs. placebo (90% CrI) [1]	Clinical evaluation of skin reactions (visual grading) [1]	Mean suppression of TNFα (TLR4-cytokine release in ex vivo whole blood assay) [2] [%]	Severity of psoriasis-like lesions; extent of erythema, skin thickening and scaling [3]	Systemic exposure [4]	Individual suction blister fluid versus plasma ratio, geometric mean (CV) [5]	Total concentration in blister fluid, geometric mean (CV) [5]	Responses of CD8+ T cells and dendritic cells in suction blister fluid [6]	IMQ-driven IP-10 and MxA in skin suction blister exudate [6]	Inhibition of TLR4-driven IL-6 in ex vivo whole blood challenge [7]	Inhibition of TLR4-driven TNF-α in ex vivo whole blood challenge [7]	Mild increase in core temperature after LPS [8]	LPS-driven increases in systolic blood pressure and pulse rate [8]	Suppression of circulating TNF-α response vs. placebo [8] [%]	Anti-inflammatory cytokine IL-10 after LPS challenge [8]	LPS-induced increases in IL-8, CRP and procalcitonin [8]	IL-6 (blood): GMR of treatment effect vs. placebo (90% CrI) [8]	TNF-α (blood): GMR of treatment effect vs. placebo (90% CrI) [8]	also measured
CC(C)(O)CCn1cc2cc(NC(=O)c3cccc(C(F)(F)F)n3)c(C(C)(C)O)cc2n1 [BAY1830839]	0.83	less severe inflammatory reaction	70	significantly reduced	4.3 (42.8%) mg/L	0.59 (16.2%)	3.0 (28.3%) mg/L	suppressed	strongly suppressed	73%	75%	without suppressing	suppressed	≥ 80	did not lead to an increase	inhibited	0.26 (0.17, 0.34)	0.14 (0.09, 0.19)	Erythema: GMR of treatment effect vs. placebo (90% CrI) ([1]; listed as BAY 1830839): 0.83 (0.67, 0.99); Any treatment-emergent AE (Safety monitoring): 8 (61.5%) n (%) of participants
CC(C)(O)c1cc2nn(CCS(C)(=O)=O)cc2cc1NC(=O)c1cccc(C(F)(F)F)n1 [BAY1834845, zabedosertib]	0.75	less severe inflammatory reaction	40	significantly reduced	5.2 (19.4%) mg/L	0.43 (22.7%)	2.6 (32.3%) mg/L	suppressed	strongly suppressed	approximately 50%	approximately 50%	without suppressing	suppressed	≥ 80	did not lead to an increase	inhibited	0.27 (0.18, 0.36)	0.20 (0.13, 0.27)	Erythema: GMR of treatment effect vs. placebo (90% CrI) ([1]; listed as BAY 1834845): 0.75 (0.60, 0.89)
CC[C@@H]1[C@H](F)C(=O)N[C@@H]1COc1nccc2cc(C(N)=O)c(OC)cc12 [PF‐06650833]																			Effects on IL-1β-induced cytokines (IL-1β-induced cytokines): weak effects
C[C@]12C=CC(=O)C=C1CC[C@@H]1[C@@H]2[C@@H](O)C[C@@]2(C)[C@H]1CC[C@]2(O)C(=O)CO [Prednisolone, prednisolone, reference compound]	0.86 (0.69, 1.02)							suppressed	strongly suppressed						induced		0.31 (0.21, 0.41)	0.31 (0.20, 0.41)	Erythema: GMR of treatment effect vs. placebo (90% CrI) ([1]; listed as prednisolone): 0.86; Responses of NK cells and classical monocytes in suction blister fluid ([6]; 72 h post-challenge, after preceding increase up to 48 h): markedly suppressed
